Measurements published in ChEMBL document CHEMBL2093137, “WHO-TDR NTD Screening”.
Values after ≈ are worked out from the molar mass of the structure shown.

Experiments:
[1] = test system: Plasmodium falciparum K1; assay: WHO-TDR: Malaria; format: functional, organism-based, Homo sapiens; settings: Erythrocyte
Procedure, shortened: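 A diverse library of 10,000 compounds from Life Chemicals, filtered for drug-likeness and reactive groups, was screened against the intra-erythrocytic Plasmodium falciparum K1 strain in human red blood cells. Previously published standard procedures were followed, with a reference drug as positive control. Antiplasmodial potency is given as IC50.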

[2] = test system: Trypanosoma cruzi; assay: WHO-TDR: Chagas disease; format: functional, organism-based, Homo sapiens; settings: MRC5
Procedure, shortened: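 Following previously published standard procedures, with a reference drug as positive control, a whole-organism assay was run on Trypanosoma cruzi Tulahuen CL2 beta-galactosidase strain amastigotes inside MRC-5SV2 human lung fibroblast host cells. The 10,000 compounds tested formed a diverse Life Chemicals library filtered for drug-likeness and reactive groups. Results are expressed as IC50 for antiparasitic potency.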

[3] = test system: Leishmania infantum; assay: WHO-TDR: Leishmaniasis; format: functional, organism-based, Mus musculus; settings: Macrophage
Procedure, shortened: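 A diverse library of 10,000 compounds from Life Chemicals, filtered for drug-likeness and reactive groups, was screened against whole organisms. The targets were intracellular amastigotes of Leishmania infantum MHOM/MA(BE)/67 growing in murine peritoneal macrophages. Previously published standard procedures were followed, with a reference drug as positive control. Antiparasitic potency is given as IC50.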

[4] = test system: Schistosoma mansoni; assay: WHO-TDR: Schistosomiasis; format: functional; set-up: concentration or dose not given beside the values
Procedure, shortened: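 In this whole-organism assay, larval and/or adult worms of Schistosoma mansoni (Puerto Rican strain) were exposed to compounds from a diverse Life Chemicals library of 10,000 members. A reference drug served as positive control. Activity is stated as percent inhibition and IC50.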

[5] = test system: Trypanosoma brucei brucei; assay: WHO-TDR: Human African Trypanosomiasis (HAT); format: functional, organism-based; settings: Squib-427
Procedure, shortened: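 A diverse library of 10,000 compounds from Life Chemicals, filtered for drug-likeness and reactive groups, was screened against bloodstream forms of Trypanosoma brucei Squib 427 strain in a whole-organism assay. Previously published standard procedures were followed, with reference drugs serving as positive controls. Antiparasitic potency is given as IC50.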

[6] = WHO-TDR: Cytotoxicity; format: toxicity, cell-based; settings: human, MRC5 cells
[7] = test system: Onchocerca lienalis; assay: WHO-TDR: Onchocerciasis; format: functional; set-up: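 at 12.5 µM on microfilariae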
Procedure, shortened: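 Microfilariae of Onchocerca ochengi or Onchocerca lienalis, animal pathogens standing in for the human parasite, were exposed to compounds in a whole-organism screen. The compounds came from a 10,000-compound diverse Life Chemicals library filtered for drug-likeness and reactive groups. Results are expressed as percent inhibition and IC50.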

Row | SMILES | IC50 [1] [µg/mL] | IC50 [2] [µg/mL] | IC50 [3] [µg/mL] | % Inhibition [4] [%] | IC50 [5] [µg/mL] | IC50 [6] [µg/mL] | % Inhibition [7] [%]
1 | CC(C)(C)c1ccc(C(=O)Nc2sccc2C(N)=O)cc1 | 2.68 (≈ 8.87 µM) | 2.41 (≈ 7.98 µM) | 1.95 (≈ 6.46 µM) | 0 | 0.633 (≈ 2.09 µM) | 4.3 (≈ 14.2 µM) | 13.3
2 | O=C(CSc1nnc(NC(=O)COc2ccc(Cl)cc2)s1)NCc1ccc2c(c1)OCO2 | 1.72 (≈ 3.48 µM) | 0.433 (≈ 0.879 µM) | 0.451 (≈ 0.914 µM) | 0 | 4.51 (≈ 9.14 µM) | 3.34 (≈ 6.77 µM) | 13.3
3 | CN(C)CCCN(C(=O)c1ccccc1F)c1nc2c(Cl)cccc2s1 | 0.848 (≈ 2.16 µM) | 4.41 (≈ 11.3 µM) | 4.16 (≈ 10.6 µM) | 0 | 0.237 (≈ 0.605 µM) | 3.81 (≈ 9.73 µM) | 13.3
4 | O=C(O)CCCCCN1C(=O)/C(=C\c2ccccc2O)SC1=S | > 10.5 | 0.653 (≈ 1.86 µM) | > 10.5 | 0 | 4.06 (≈ 11.5 µM) | > 10.5 | 6.7
5 | CCS(=O)(=O)c1ccc(-c2cccc(NC(=O)c3cc(Cl)ccc3Cl)c2)nn1 | > 13.1 | > 13.1 | 4.24 (≈ 9.71 µM) | 100 | > 13.1 | > 13.1 | 0
6 | O=S(=O)(NCC(c1cccnc1)N1CCN(Cc2ccccc2)CC1)c1ccc(Cl)cc1 (stereo not given) | 2.18 (≈ 4.63 µM) | 0.633 (≈ 1.34 µM) | > 14.1 | 0 | > 14.1 | > 14.1 | 0
7 | COc1ccccc1N1CCN(C(CNS(=O)(=O)c2cccs2)c2cccnc2)CC1 (stereo not given) | 6.66 (≈ 14.5 µM) | 0.559 (≈ 1.22 µM) | > 13.8 | 0 | > 13.8 | > 13.8 | 66.7
8 | CC(Sc1ccc2nnc(CCNC(=O)c3ccccc3)n2n1)c1ccccc1 (stereo not given) | 3.16 (≈ 7.83 µM) | 5.24 (≈ 13 µM) | 0.392 (≈ 0.971 µM) | 66.7 | 3.3 (≈ 8.17 µM) | > 12.1 | 0
9 | O=C(Cc1ccccc1)Nc1nnc(SCC(=O)NC2CCCC2)s1 | 0.609 (≈ 1.62 µM) | 4.16 (≈ 11.1 µM) | 3.96 (≈ 10.5 µM) | 0 | 0.382 (≈ 1.01 µM) | 3.82 (≈ 10.1 µM) | 6.7
10 | CCn1/c(=N\C(=O)c2ccc(C(C)=O)cc2)sc2cc(C)ccc21 | > 10.2 | 0.321 (≈ 0.948 µM) | > 10.2 | 0 | > 10.2 | > 10.2 | 80
11 | CCOC(=O)CNC(=O)CSc1nnc(NC(=O)c2ccccc2Cl)s1 | 0.848 (≈ 2.04 µM) | 4.41 (≈ 10.6 µM) | 4.16 (≈ 10 µM) | 0 | 0.237 (≈ 0.572 µM) | 3.81 (≈ 9.19 µM) | 13.3
12 | CN(C)CCCN(C(=O)c1nc2ccccc2s1)c1nc2c(Cl)cccc2s1 | 0.398 (≈ 0.923 µM) | 0.239 (≈ 0.555 µM) | 4.54 (≈ 10.5 µM) | 33.3 | 0.352 (≈ 0.817 µM) | 0.526 (≈ 1.22 µM) | 0
13 | CN(C)CCCN(C(=O)CCOc1ccccc1)c1nc2c(F)cccc2s1 | 8.18 (≈ 20.4 µM) | 0.409 (≈ 1.02 µM) | 4.25 (≈ 10.6 µM) | 0 | 4.25 (≈ 10.6 µM) | 1.94 (≈ 4.83 µM) | 0
14 | CCOC(=O)c1c(NC(=O)Cn2c(-n3nc(C)cc3C)nc(CC)cc2=O)sc2c1CCCCC2 | 4.44 (≈ 8.93 µM) | 0.724 (≈ 1.45 µM) | > 14.9 | 0 | > 14.9 | > 14.9 | 0
15 | COC(=O)c1c(NC(=O)c2nc3ccccc3s2)sc2c1CC(C)(C)NC2(C)C | > 12.9 | > 12.9 | > 12.9 | 0 | 0.216 (≈ 0.503 µM) | > 12.9 | -1
16 | CN(C(=O)CN1CC(=O)Oc2ccccc21)c1ccc(O)cc1 | 2.22 (≈ 7.11 µM) | 0.548 (≈ 1.75 µM) | 3.03 (≈ 9.71 µM) | 0 | 2.66 (≈ 8.52 µM) | 2.96 (≈ 9.49 µM) | 20
17 | O=S(=O)(NCC(c1cccnc1)N1CCN(c2ccccc2F)CC1)c1cc(F)ccc1F (stereo not given) | 4.27 (≈ 8.96 µM) | 0.265 (≈ 0.556 µM) | > 14.3 | 0 | 4.74 (≈ 9.95 µM) | > 14.3 | 0
18 | O=C(CSc1ccc2nnc(-c3ccccn3)n2n1)NCC1CCCO1 (stereo not given) | 3.16 (≈ 8.53 µM) | 5.24 (≈ 14.1 µM) | 0.392 (≈ 1.06 µM) | 0 | 3.3 (≈ 8.9 µM) | > 11.1 | 0

Row | SMILES | IC50 [1] [µg/mL] | IC50 [2] [µg/mL] | IC50 [3] [µg/mL] | % Inhibition [4] [%] | IC50 [5] [µg/mL] | IC50 [6] [µg/mL] | % Inhibition [7] [%]
19 | CC(C)(C)C(=O)Nc1nnc(SCC(=O)Nc2ccc(Cl)c(Cl)c2)s1 | 1.13 (≈ 2.69 µM) | 4.66 (≈ 11.1 µM) | 4.51 (≈ 10.7 µM) | 0 | 0.456 (≈ 1.09 µM) | 2.84 (≈ 6.78 µM) | 0
20 | CCOC(=O)c1c(NC(=O)C(C)n2c(-n3nc(C)cc3C)nc(CC)cc2=O)sc2c1CCC2 (stereo not given) | 2.96 (≈ 6.11 µM) | 0.57 (≈ 1.18 µM) | 4.7 (≈ 9.71 µM) | 0 | 4.64 (≈ 9.6 µM) | > 14.5 | 0
21 | COc1ccc(C(=O)Nc2nnc(SCC(=O)NCc3ccccc3Cl)s2)c(OC)c1 | 3.64 (≈ 7.61 µM) | > 14.4 | > 14.4 | 100 | 4.66 (≈ 9.73 µM) | > 14.4 | 0
22 | Fc1ccccc1CSc1ccc(-c2ccccn2)nn1 | > 8.92 | > 8.92 | > 8.92 | 8.3 | > 8.92 | > 8.92 | 97
23 | O=C(CSc1nnc(NC(=O)c2ccccc2C(F)(F)F)s1)Nc1ccc2c(c1)OCO2 | 0.653 (≈ 1.35 µM) | 4.76 (≈ 9.86 µM) | 4.55 (≈ 9.44 µM) | 0 | 0.45 (≈ 0.933 µM) | 3.97 (≈ 8.23 µM) | 0
24 | CCOC(=O)N1CCc2c(sc(NC(=O)c3ccco3)c2-c2nc3ccccc3s2)C1 | 1.36 (≈ 3 µM) | 0.455 (≈ 1 µM) | 0.43 (≈ 0.948 µM) | 58.7 | 0.377 (≈ 0.831 µM) | 4.51 (≈ 9.95 µM) | 73.3
25 | Cc1cc(NC(=O)CSc2ccc3nnc(-c4cccs4)n3n2)no1 | 0.155 (≈ 0.416 µM) | 4.97 (≈ 13.4 µM) | 4.29 (≈ 11.5 µM) | 0 | > 11.2 | > 11.2 | 6.7
26 | CN(CC1CCCO1)S(=O)(=O)c1ccc(C(=O)Nc2nc3c(s2)CSc2ccccc2-3)cc1 (stereo not given) | > 9.73 | 0.521 (≈ 1.04 µM) | 4.87 (≈ 9.71 µM) | 41.7 | 0.487 (≈ 0.971 µM) | 3 (≈ 5.99 µM) | 13.3
27 | O=C(NCCc1csc(-c2ccccc2)n1)C1CCCC1 | > 9.01 | 0.345 (≈ 1.15 µM) | > 9.01 | 0 | 0.152 (≈ 0.506 µM) | > 9.01 | 0
28 | O=C(Nc1nnc(SCc2ccccc2Cl)s1)C1CCCCC1 | 1.45 (≈ 3.95 µM) | 4.94 (≈ 13.4 µM) | 5.1 (≈ 13.9 µM) | 0 | 0.356 (≈ 0.967 µM) | > 11 | 0
29 | CN(C)CCCN(C(=O)c1ccc(N(C)C)cc1)c1nc2ccc(F)cc2s1 | 0.324 (≈ 0.809 µM) | 4.49 (≈ 11.2 µM) | 4.24 (≈ 10.6 µM) | 0 | 0.435 (≈ 1.09 µM) | 4.1 (≈ 10.2 µM) | 0
30 | COc1ccccc1NC(=O)Nc1nc(CC(=O)N2CCN(c3cccc(C(F)(F)F)c3)CC2)cs1 | 4.27 (≈ 8.23 µM) | 0.93 (≈ 1.79 µM) | > 15.6 | 0 | 3.43 (≈ 6.59 µM) | > 15.6 | 0
31 | O=C(CCS(=O)(=O)c1ccccc1)Nc1nc(-c2cccc3ccccc23)cs1 | 0.126 (≈ 0.297 µM) | 0.657 (≈ 1.55 µM) | 4.06 (≈ 9.62 µM) | 0 | 3.87 (≈ 9.15 µM) | 1.67 (≈ 3.96 µM) | 6.7
32 | CN(C)CCCN(C(=O)c1ccc2c(c1)CCCC2)c1nc2ccc(Br)cc2s1 | 1.16 (≈ 2.46 µM) | 3.21 (≈ 6.78 µM) | 0.791 (≈ 1.67 µM) | 66.7 | 0.483 (≈ 1.02 µM) | 2.1 (≈ 4.44 µM) | 0
33 | Cn1cc(S(=O)(=O)N2CCN(C(c3ccccc3)c3ccccc3)CC2)c(=O)n(C)c1=O | > 11.5 | 0.34 (≈ 0.749 µM) | 3.65 (≈ 8.02 µM) | 0 | 2.16 (≈ 4.75 µM) | > 11.5 | 0
34 | CCCS(=O)(=O)Nc1ccc(Nc2nc(C)cc(N(C)C)n2)cc1 | > 10.5 | 0.335 (≈ 0.959 µM) | > 10.5 | 0 | > 10.5 | > 10.5 | 0
35 | O=C(CSc1nnc(NC(=O)c2cc(Cl)ccc2Cl)s1)Nc1ccc2c(c1)OCO2 | 8.18 (≈ 16.9 µM) | 0.409 (≈ 0.847 µM) | 4.25 (≈ 8.8 µM) | 0 | 4.25 (≈ 8.8 µM) | 1.94 (≈ 4.02 µM) | 13.3
